In the library only some 2.3% were active in any assay of this set; here they are far more common.
TRPC6 activator = activates the mouse TRPC6 cation channel | Q61143 | HEK293-TRPC6 membrane potential dye fluorescence; active compounds read high | B-score at 10 µM | 310,000 compounds, 0.13% hits;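 active means B-score of the integrated fluorescence ratio above library mean plus 3 SD, and starting fluorescence ratio within library mean plus 5 SD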;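 further: higher score means more depolarization so channel activation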
TRPC6 inhibitor = inhibitors of mouse TRPC6 channel | HEK293-TRPC6, membrane potential dye, ACh-evoked depolarization; active compounds read low | 310,000 compounds, 1.1% hits | B-score at 10 µM | Q61143;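 active means B-score under library mean minus 3 SD, initial fluorescence not abnormally high, positive integrated signal ratio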;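 further: B-score derived from integrated fluorescence ratio over the kinetic read; more negative B-score means stronger inhibition of depolarization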
TRPC4 PAM = TRPC4 (mouse) allosteric potentiation; B-score at 10 µM; 310,000 compounds, 0.42% hits; Q9QUQ5; HEK293 TRPC4beta/mu-opioid, DAMGO EC20, Fluo-4 Ca2+ flux; active compounds read high;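 active means B-score of calcium response area above 5 SD of library B-scores, with initial fluorescence ratio within 5 SD of library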
TRPC4 block = inhibitors of mouse TRPC4 channel; 300,000 compounds, 0.39% hits; HEK293 TRPC4beta/mu-opioid, DAMGO-evoked Fluo4 calcium flux; active compounds read low; B-score at 10 µM; Q9QUQ5; AID 2247;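 active means B-score over 3 SD under the library average, no early fluorescence shift, positive overall ratio signal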
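Assay system: TRPC4beta/mu-opioid receptor HEK293 cell line; compound dosing: single concentration per test compound; detection: Fluo4 Ca2+ flux fluorescence; evaluation: per-well B score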
TRPC4 act = activators of mouse TRPC4 channel | Q9QUQ5 | B-score at 10 µM | HEK293 TRPC4beta/mu-opioid, Fluo4 calcium fluorescence; active compounds read high | AID 2237 | 310,000 compounds, 0.49% hits;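 active means B-score above 5 SD of library B-scores, and initial fluorescence ratio not above library mean plus 5 SD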;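 further: positive B-score marks a calcium rise read as TRPC4 activation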
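Material: HEK293 stable line with TRPC4beta plus mu-opioid receptor; technique: Fluo4 calcium-sensitive dye fluorescence, kinetic, 1 Hz baseline; timing: Fluo4 dye loading 45 min at room temperature, 110 s recording; controls: assay buffer as low control, maximal DAMGO as high control; read-out: integrated baseline-normalised fluorescence ratio, converted to per-well B score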
TRPC4 sel inh 2 = mouse TRPC4 off-target activity of TRPC6 inhibitors, second screen | 920 compounds, 42% hits | AID 2776 | shares compounds with TRPC6 inhibitor | inhibition, % at 10 µM | HEK293 TRPC4/MOR, membrane potential dye fluorescence; channel activated by saturating DAMGO dose;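 active means compounds whose fluorescence signal differed from control wells by over 3 SD, either direction, in both duplicate plates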
TRPC4 spec = mouse TRPC4 off-target activity of TRPC6 inhibitors; 920 compounds, 61% hits; shares compounds with TRPC6 inhibitor; activity change, negative = inhibition, % at 10 µM; HEK293 TRPC4/mu-opioid, membrane potential fluorescence;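 active means rise or fall in signal beyond 3 SD of buffer-only wells in both replicate plates, either sign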;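 further: integrated kinetic ratio of fluorescence range over baseline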
HEK293 MPD ctr 2-1 = second check of TRPC6 inhibitor effects in parental HEK293 cells; shares compounds with TRPC6 inhibitor; parental HEK293 membrane potential dye fluorescence; maximal acetylcholine challenge after compound addition; signal change vs control, % at 10 µM; 920 compounds, 31% hits;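 active means membrane potential signal moving either way by over 3 SD of the maximum-effect control, in both duplicate plates, meaning non-specific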
HEK293 MPD ctr-1 = checks TRPC6 inhibitor effects in parental HEK293 cells; shares compounds with TRPC6 inhibitor; parental HEK293 membrane potential dye fluorescence; membrane potential signal change, % at 10 µM; 920 compounds, 60% hits;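 active means membrane potential signal shifting up or down by more than 3 SD of buffer-only wells, on both duplicate plates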
HEK293 MPD ctr-2 = checks TRPC6 modulator effects in parental HEK293 cells | membrane potential signal change, % at 10 µM | AID 488924 | 2,400 compounds, 51% hits | shares compounds with TRPC6 inhibitor | membrane potential dye fluorescence;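 active means membrane potential signal moves up or down beyond 5 SD from buffer-only wells, on both duplicate plates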
HEK293 MPD ctr 2-2 = second check of TRPC6 modulator effects in parental HEK293 cells; shares compounds with TRPC6 inhibitor; AID 488926; inhibition, % at 10 µM; membrane potential dye fluorescence; after compound, maximal acetylcholine stimulation; 2,400 compounds, 14% hits;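 active means membrane potential signal drops by more than 5 SD from the mean control signal, in both duplicate plates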
TRPC4/MOR mod = mouse TRPC4 off-target activity of TRPC6 modulators. shares compounds with TRPC6 inhibitor. HEK293 TRPC4/mu-opioid, membrane potential fluorescence. percent change from control (negative = decrease, positive = increase), % at 10 µM. 2,400 compounds, 69% hits. AID 488927;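 active means membrane potential signal moved up or down beyond 5 SD of buffer control wells, in both duplicate plates, actives on both sides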
TRPC4/MOR inh 2 = second check of whether TRPC6 modulators also affect mouse TRPC4. shares compounds with TRPC6 inhibitor. HEK293 TRPC4/mu-opioid, membrane potential dye fluorescence; stimulated with maximal-effect DAMGO. inhibition, % at 10 µM. 2,400 compounds, 55% hits;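 active means drop in membrane potential signal beyond 5 SD of the control wells in both duplicate plates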;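 further: TRPC4 counter screen for TRPC6 hits run under conditions tuned for TRPC6 not TRPC4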
TRPC6 block conf = mouse TRPC6 inhibitor confirmation; HEK293-TRPC6, membrane potential dye, ACh-evoked depolarization; shares compounds with TRPC6 inhibitor; inhibition, % at 10 µM; AID 488960; 3,300 compounds, 43% hits;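 active means fluorescence ratio falls more than 5 SD below the full-stimulation control mean, in both duplicate runs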;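 further: integrated fluorescence ratio of peak minus minimum over baseline after agonist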
TRPC6 act conf = mouse TRPC6 activator confirmation | 2,800 compounds, 11% hits | shares compounds with TRPC6 inhibitor | AID 488961 | activation, % at 10 µM | HEK293-TRPC6 membrane potential dye fluorescence, FDSS;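 active means ratio signal rise beyond 5 SD above unstimulated control wells' mean, seen in both duplicate runs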
Each line names hits and unclear results; the compound was inactive in the other large screens (follow-up assays come after a bar, where shown).

CCOc1ccc2[nH]c(C)c(CN3CCN(CC)CC3)c(=O)c2c1	none
CCC(c1nnc(SCC(=O)Nc2c(F)cccc2F)n1Cc1ccccc1)N(C)C (centres undefined)	none
COc1ccc(-c2cc3nc(C)cc(NCCO)n3n2)cc1	TRPC6 inhibitor -9 | HEK293 MPD ctr-2 -300% | HEK293 MPD ctr 2-2 inactive | TRPC4/MOR mod -48% | TRPC4/MOR inh 2 49% | TRPC6 block conf 72% | TRPC6 act conf inactive
COc1cc(NC(=O)CC2NCCNC2=O)cc(OC)c1 (centres undefined)	TRPC6 inhibitor -6.1 | HEK293 MPD ctr-2 inactive | HEK293 MPD ctr 2-2 inactive | TRPC4/MOR mod inactive | TRPC4/MOR inh 2 inactive | TRPC6 block conf inactive | TRPC6 act conf inactive
NCCCn1c(C(=O)c2ccc(Cl)cc2)c2ccc(C(F)(F)F)cc2[n+]1[O-]	TRPC6 inhibitor -9.3 | TRPC4 sel inh 2 56% | TRPC4 spec -11% | HEK293 MPD ctr 2-1 inactive | HEK293 MPD ctr-1 -180% | TRPC6 block conf 67% | TRPC6 act conf inactive
Cc1cc(C)c(OCCCCCn2ccnc2)c(C)c1	none
c1ccc(N2CCN(Cc3nc4ccccc4[nH]3)CC2)nc1	none
CN1CCc2c(sc(NC(=O)C3CCCCC3)c2C(N)=O)C1	none
COc1ccc(-n2c(-c3ccccc3)c[n+]3c2CCC3)cc1	TRPC6 inhibitor -5.4 | HEK293 MPD ctr-2 -104% | HEK293 MPD ctr 2-2 inactive | TRPC4/MOR mod -18% | TRPC4/MOR inh 2 inactive | TRPC6 block conf 40% | TRPC6 act conf inactive
CCCCc1cc(=O)oc2cc(C)cc(OCC(=O)NCc3ccncc3)c12	TRPC6 inhibitor -7.4 | HEK293 MPD ctr-2 inactive | HEK293 MPD ctr 2-2 inactive | TRPC4/MOR mod inactive | TRPC4/MOR inh 2 inactive | TRPC6 block conf inactive | TRPC6 act conf inactive
CC(=O)c1cccc(OC(=O)c2ccc3c(=O)n4c(nc3c2)CCC4)c1	none
Brc1cccc(CNc2nc3ccccc3n2CCN2CCCCC2)c1	none
CCCCN(C)C(=O)CCC(=O)Nc1ccc2nc(N3CCOCC3)cc(C)c2c1	TRPC6 inhibitor -7.6 | TRPC4 sel inh 2 inactive | TRPC4 spec -20% | HEK293 MPD ctr 2-1 inactive | HEK293 MPD ctr-1 -326% | TRPC6 block conf inactive | TRPC6 act conf inactive
Cc1nn(-c2ccccc2)c(N2CCCC2)c1/C=N/Nc1ccc(S(N)(=O)=O)cc1[N+](=O)[O-]	TRPC6 inhibitor -5.53 | HEK293 MPD ctr-2 inactive | HEK293 MPD ctr 2-2 inactive | TRPC4/MOR mod -10.0% | TRPC4/MOR inh 2 54.0% | TRPC6 block conf inactive | TRPC6 act conf inactive
CCCN1C2CCCC1CC(NC(=O)Nc1cccc(C(C)=O)c1)C2 (centres undefined)	TRPC6 inhibitor -6.1 | HEK293 MPD ctr-2 inactive | HEK293 MPD ctr 2-2 inactive | TRPC4/MOR mod inactive | TRPC4/MOR inh 2 inactive | TRPC6 block conf inactive
O=C(CNC1CCCCCC1)Nc1ccc(N2CCCC2)cc1	none
COC(=O)CN1C(=S)N(c2ccc(Cl)cc2)C(=O)C1CC(=O)Nc1ccc(Cl)cc1 (centres undefined)	TRPC6 inhibitor -6.59 | HEK293 MPD ctr-2 -68.5% | HEK293 MPD ctr 2-2 inactive | TRPC4/MOR mod -19.5% | TRPC4/MOR inh 2 32.0% | TRPC6 block conf inactive | TRPC6 act conf inactive
Cc1cc(C)n(-c2nc(NCCCN(C)C)c3c4c(sc3n2)COC(C)(C)C4)n1	TRPC6 inhibitor -7.58 | TRPC4 sel inh 2 inactive | TRPC4 spec -10.7% | HEK293 MPD ctr 2-1 inactive | HEK293 MPD ctr-1 -187.5% | TRPC6 block conf inactive | TRPC6 act conf inactive
O=C1/C(=C\c2ccc(C(F)(F)F)cc2)CSc2sccc21	TRPC6 inhibitor -4.98 | HEK293 MPD ctr-2 inactive | HEK293 MPD ctr 2-2 inactive | TRPC4/MOR mod 8.5% | TRPC4/MOR inh 2 inactive | TRPC6 block conf inactive | TRPC6 act conf inactive
CN(Cc1ccco1)S(=O)(=O)c1nnc(NC(=O)c2ccccc2Cl)s1	none
Cc1nc(CN(C)C(=O)CC2C(=O)NCCN2Cc2ccc(-c3ccccc3)cc2)cs1 (centres undefined)	none
COc1ccc(N=c2cc(-c3ccc(OC)cc3)oc3ccccc23)cc1	TRPC6 inhibitor -5.54 | HEK293 MPD ctr-2 -109.0% | HEK293 MPD ctr 2-2 inactive | TRPC4/MOR mod -25.5% | TRPC4/MOR inh 2 52.0% | TRPC6 block conf 38.0% | TRPC6 act conf inactive
Cc1c(C)n(Cc2ccccc2)c2ccc(C(=O)OCCN(C)C)cc12	TRPC6 inhibitor -5.98 | HEK293 MPD ctr-2 inactive | HEK293 MPD ctr 2-2 inactive | TRPC4/MOR mod inactive | TRPC4/MOR inh 2 72.0% | TRPC6 block conf 55.5% | TRPC6 act conf inactive
CCN(CCN(C)C)C(=O)c1ccc2c(c1NCCO)C(=O)c1ccccc1C2=O	TRPC6 inhibitor -5.9 | HEK293 MPD ctr-2 -168% | HEK293 MPD ctr 2-2 inactive | TRPC4/MOR mod -34% | TRPC4/MOR inh 2 49% | TRPC6 block conf 45% | TRPC6 act conf inactive
O=C1CC(c2ccc(O)cc2)Oc2cc(O)cc(O)c21 (centres undefined)	none
CC(C)c1ccc(C(C)NC(=O)C2CCCC2)cc1 (centres undefined)	none
CC(C)NCC(O)COc1ccc2c(c1)CCC2 (centres undefined)	none
Cc1ccccc1C(=O)Nc1ccc2c(C#N)c3nc4ccccc4nc3n2c1	TRPC6 inhibitor -5.8 | HEK293 MPD ctr-2 inactive | HEK293 MPD ctr 2-2 inactive | TRPC4/MOR mod -10% | TRPC4/MOR inh 2 inactive | TRPC6 block conf inactive | TRPC6 act conf inactive

Screening data as filed in PubChem.
